TAAR1 antag = human TAAR1 antagonists, primary screen, Fluo-8 calcium fluorescence, CHO RD-HGA16 cells; Trace amine-associated receptor 1 (Homo sapiens), Q96RJ0; antagonist; inhibition, % at 3 µM; actives 1.5% (n = 360,000); AID 624466, 2012;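 active means inhibition above a per-plate cutoff, the mean inhibition of test compounds on that plate plus 3 SD, cut at about 49% in these data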
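System: CHO RD-HGA16 cells bearing hTAAR1. Reagent: EC80 β-phenethylamine stimulus. Schedule: seeding 17-24 h prior, 75-min 37 °C, 30-min RT dye loading. Signal: Fluo-8 intracellular calcium dye fluorescence, real-time kinetic reads. Read-out: % inhibition from peak post-agonist over basal fluorescence ratio. Benchmarks: vehicle wells and EC80 agonist wells. Replicates: n of 1.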
CHRM1 agonist = human M1 muscarinic receptor agonists, primary screen, Fluo-8 calcium fluorescence, CHO-K1 cells, HTS; Muscarinic acetylcholine receptor M1 (Homo sapiens), P11229; CHO-K1 hM1, agonist mode; 0% DMSO, 100% acetylcholine EC100; activation, % at 3 µM; actives 0.33% (n = 360,000); AID 588814, 2011;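 active means activation above the run's mean compound activation plus 3 SD, cut at about 16% in these data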;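 further: peak over basal fluorescence ratio within a 140 s kinetic read after compound addition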
Target sequence (P11229 whole entry, looked up): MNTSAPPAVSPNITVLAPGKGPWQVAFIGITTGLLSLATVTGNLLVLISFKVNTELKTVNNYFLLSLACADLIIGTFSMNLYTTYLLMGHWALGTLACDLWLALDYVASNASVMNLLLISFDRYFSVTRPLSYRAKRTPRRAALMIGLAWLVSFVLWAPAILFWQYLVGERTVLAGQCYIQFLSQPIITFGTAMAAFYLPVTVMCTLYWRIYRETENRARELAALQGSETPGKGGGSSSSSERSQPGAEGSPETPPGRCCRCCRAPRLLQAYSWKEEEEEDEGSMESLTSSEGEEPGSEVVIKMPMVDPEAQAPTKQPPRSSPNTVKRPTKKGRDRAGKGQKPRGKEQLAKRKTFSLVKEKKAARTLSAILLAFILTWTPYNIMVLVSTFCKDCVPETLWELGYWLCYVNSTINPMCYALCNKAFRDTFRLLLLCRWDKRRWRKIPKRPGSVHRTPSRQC
CHRM1 antagonist = human M1 muscarinic receptor antagonists, primary screen, CHO-K1 cells, Fluo-8 calcium fluorescence, 1536-well | inhibition, % at 3 µM | AID 588852, 2011 | Muscarinic acetylcholine receptor M1 (Homo sapiens), P11229 | actives 1.3% (n = 360,000) | CHO-K1 hM1, ACh EC80 antagonist;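 active means percent inhibition above its own plate's cutoff, namely the mean of that plate's compound wells plus 3 SD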;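 further: peak over basal fluorescence ratio during 140 s after agonist addition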
TAAR1 agonist = human TAAR1 agonists, primary screen, Fluo-8 calcium fluorescence, CHO RD-HGA16 cells; vehicle wells 0%, saturating PEA agonist 100%; AID 624467, 2012; activation, % at 3 µM; Trace amine-associated receptor 1 (Homo sapiens), Q96RJ0; actives 0.99% (n = 360,000);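 active means activation above the mean activation of all test compounds in the run plus 3 SD, cut at about 38% in these data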
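Signal – calcium-sensitive Fluo-8 signal, excitation 470-495, emission 515-575 nm · System – RD-HGA16 (CHO) cells co-expressing Gα16 and hTAAR1 · Incubation – 17-24 h seeding, 75 min 37 °C dye, 30 min RT · Compound dosing – 3 µM single concentration · Repeats – no replicates (n 1)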
CHRM1 PAM = human M1 muscarinic receptor positive allosteric modulators, primary screen, CHO-K1 cells, Fluo-8 calcium fluorescence, 1536-well | activation, % at 3 µM | actives 0.088% (n = 360,000) | Muscarinic acetylcholine receptor M1 (Homo sapiens), P11229 | CHO-K1 hM1, ACh EC20; 0% = ACh EC20, 100% = maximal ACh | AID 588819, 2011; in the data active means activation above about 19%, passing the limit was not always enough
TAAR1 ag confirm = human TAAR1 agonists, retest of hits, confirmation, Fluo-8 calcium fluorescence, CHO RD-HGA16 cells. shares compounds with TAAR1 agonist. scaled: DMSO 0%, maximal phenethylamine 100%. activation, % at 3 µM. actives 82% (n = 2,400). AID 651783, 2012;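 active means activation above a cutoff set at the run's mean compound activation plus 3 SD, cut at about 39% in these data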
Ga16 ag counter = nonselective calcium mobilization agonists, CHO-Ga16 cells, counter-screen for hTAAR1 agonist project, cell-based, fluorescence, CHO-Ga16 parental line; Fluo-8 calcium fluorescence; normalized to maximal ATP response, DMSO zero; activation, % at 3 µM; AID 651787, 2012; shares compounds with TAAR1 agonist; actives 50% (n = 2,400);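 active means activation above the run cutoff, the mean activation over all tested wells plus 3 SD, cut at about 12% in these data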
TAAR1 desens = TAAR1 desensitization by agonist hits, confirmation, counter-screen for TAAR1 agonist project, cell-based, fluorescence, tachyphylaxis; inhibition, % at 3 µM; shares compounds with TAAR1 agonist; AID 651951, 2012; actives 46% (n = 2,400); CHO RD-HGA16 hTAAR1, Fluo-8 calcium, beta-PEA response inhibition;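 active means inhibition above the run cutoff, the mean inhibition of all test compounds plus 3 SD, cut at about 49% in these data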;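 further: beta-PEA stimulus applied at its EC80; loss of beta-PEA calcium signal after compound pretreatment read as receptor desensitization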
Ga16 nonsel ant = inhibition of ATP-evoked calcium response in CHO-Ga16 cells, counter-screen for TAAR1 agonist project, cell-based, fluorescence | shares compounds with TAAR1 agonist | CHO-Ga16 ATP-induced calcium, Fluo-8 fluorescence | inhibition, % at 3 µM | actives 39% (n = 2,400);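 active means inhibition above the plate's mean compound inhibition plus 3 SD, computed per plate, cut at about 22% in these data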
Each line names hits and unclear results; the compound was inactive in the other large screens (follow-up assays come after a bar, where shown). Hits are enriched below; roughly 3.4% of the tested compounds scored in any of these assays.

COc1cc2c(c3c1c(=O)c1cccc(F)c1n3C)C=CC(C)(C)O2	none (no result: CHRM1 agonist, CHRM1 antagonist, CHRM1 PAM)
COc1cc(/C=C2/C(=O)CNC2=O)ccc1O	none
CC(C)CNc1cccc2c1S(=O)(=O)N(Cc1ccc(F)cc1)[C@@H](C)[C@H](c1ccccc1)O2	none (no result: CHRM1 agonist, CHRM1 antagonist, CHRM1 PAM)
Cc1ccc(CN(C)C[C@H]2OCc3cnnn3CCCC(=O)N([C@H](C)CO)C[C@@H]2C)cc1	none (no result: CHRM1 agonist, CHRM1 antagonist, CHRM1 PAM)
O=C(c1cc(-c2cccs2)nc2ccccc12)N1CCN(CCO)CC1	none
Cc1cccc(NC(=S)NCc2ccc3c(c2)OCO3)c1C	none
COC(=O)c1cc2c(c3c4cc(C)ccc4n(S(=O)(=O)c4ccc(OC)cc4)c13)C(=O)N(Cc1ccc(C(F)(F)F)cc1)C2	none (no result: CHRM1 agonist, CHRM1 antagonist, CHRM1 PAM)
Cc1[nH]c2ccccc2c1CC(=O)Nc1ccc(Nc2cccnc2)c(-c2ccc(F)c(F)c2)c1	none (no result: CHRM1 agonist, CHRM1 antagonist, CHRM1 PAM)
O=S(=O)(Nc1ccc(S(=O)(=O)Nc2cccc3ccccc23)cc1)c1ccccc1	TAAR1 agonist 41 | TAAR1 ag confirm 40 | Ga16 ag counter inactive | TAAR1 desens inactive | Ga16 nonsel ant inactive
Cc1c(C(=O)NCc2cccc([N+](=O)[O-])c2)sc(=O)n1Cc1cccc(F)c1	none
Cn1c(=O)c(C(=O)COc2ccc(C#N)cc2)c(N)n(Cc2ccccc2)c1=O	TAAR1 antag 50, CHRM1 agonist 28, TAAR1 agonist 119 | TAAR1 ag confirm 100 | Ga16 ag counter 52 | TAAR1 desens 49 | Ga16 nonsel ant 27
COc1ccc(NC(=O)c2cc(-c3sc(NC(=O)c4ccccc4)nc3C)n(CCO)n2)cc1	none (no result: CHRM1 agonist, CHRM1 antagonist, CHRM1 PAM)
COc1ccc(NC(=O)CN(C)C(=O)Cc2ccc(S(=O)(=O)N3CCOCC3)s2)cc1	none
CC(C)c1nc2c(c(=O)c3ccccc3n2C)c(=O)n1CCc1ccccc1	CHRM1 agonist 20, TAAR1 agonist 76 | TAAR1 ag confirm 43 | Ga16 ag counter 37 | TAAR1 desens inactive | Ga16 nonsel ant inactive
Cc1cc(Nc2cccc(Br)c2)cc(=O)n1-c1cccc(Br)c1	none (no result: CHRM1 agonist, CHRM1 antagonist, CHRM1 PAM)
O=C(O)c1ccc(NC(=S)NC(=O)c2ccc3ccccc3c2)cc1	TAAR1 agonist 47 | TAAR1 ag confirm 40 | Ga16 ag counter 32 | TAAR1 desens inactive | Ga16 nonsel ant 26
NC(Cc1ccc(F)cc1)c1csc(Nc2ccc(S(N)(=O)=O)cc2)n1 (stereo unspecified)	TAAR1 agonist 61 | TAAR1 ag confirm 76 | Ga16 ag counter inactive | TAAR1 desens 53 | Ga16 nonsel ant inactive
Cc1ccc(C2(C)NC(=O)N(CC(=O)N(C)CC(=O)Nc3cccc(F)c3)C2=O)cc1 (stereo unspecified)	none
COc1ccccc1CNC(=O)CCNC(=O)C1CCN(S(=O)(=O)c2ccccc2)CC1	none
Fc1ccccc1C1CCN(Cc2nc(CC3CC3)no2)C1 (stereo unspecified)	TAAR1 agonist 48 | TAAR1 ag confirm 62 | Ga16 ag counter inactive | TAAR1 desens inactive | Ga16 nonsel ant inactive
C=CCn1c(=O)[nH]c2nc3cc(N=CN(C)C)c(C)cc3nc2c1=O	TAAR1 agonist 90.0 | TAAR1 ag confirm inactive | Ga16 ag counter 45.2 | TAAR1 desens inactive | Ga16 nonsel ant 23.4
COc1ncnc2c1ncn2CCCNCC(C)c1ccccc1 (stereo unspecified)	TAAR1 agonist 64.7 | TAAR1 ag confirm 81.1 | Ga16 ag counter inactive | TAAR1 desens 50.4 | Ga16 nonsel ant inactive
CC(C)CNC(=O)c1ccccc1-c1ccccc1C(=O)O	TAAR1 agonist 54 | TAAR1 ag confirm inactive | Ga16 ag counter inactive | TAAR1 desens inactive | Ga16 nonsel ant inactive
Cc1ccc(NS(=O)(=O)c2ccc(C(=O)NCC(c3ccco3)N(C)C)cc2)cc1 (stereo unspecified)	TAAR1 antag 54, TAAR1 agonist 105 | TAAR1 ag confirm 108 | Ga16 ag counter 49 | TAAR1 desens 65 | Ga16 nonsel ant 33
Cc1c(Cl)cccc1Nc1nc(NCCO)c2ccccc2n1	TAAR1 agonist 49 | TAAR1 ag confirm 83 | Ga16 ag counter inactive | TAAR1 desens 84 | Ga16 nonsel ant inactive
O=C(NCC1CC1)c1ccc(-n2ccnc2)c2ccoc12	none
COc1ccc(CN(C)C(=O)c2ccc(NS(=O)(=O)c3ccc(F)cc3)cc2)c(OC)c1	none
c1ccc(C2NCCNC2c2ccccc2)cc1 (stereo unspecified)	none
COc1ccccc1CC(=O)Nc1ccc(-c2nnc(-c3ccco3)o2)cc1	none
Oc1cccc2ccc(Nc3ccccn3)nc12	TAAR1 agonist 48 | TAAR1 ag confirm 58 | Ga16 ag counter inactive | TAAR1 desens inactive | Ga16 nonsel ant inactive
COC(=O)[C@H](CCSC)NC(=O)NCCc1ccccc1F	TAAR1 agonist 47 | TAAR1 ag confirm 53 | Ga16 ag counter inactive | TAAR1 desens inactive | Ga16 nonsel ant inactive
Cc1cccc(NC(=O)c2ccc(N3CCCCC3)c([N+](=O)[O-])c2)n1	none
COC(=O)c1c(N)[nH]c(C(=O)c2ccccc2)c1-c1ccc(Br)cc1	none (no result: CHRM1 agonist, CHRM1 antagonist, CHRM1 PAM)
